How the values were obtained:
Cavia porcellus [1] = species: Cavia porcellus; experiment: Effect on the contractile force of spontaneously beating atria from Reserpine-treated guinea pigs as percentage variation from the control at concentration of 10E-3 M; type: functional
In short: (§1)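 Atria from reserpine-treated guinea pigs (reserpine 2 mg/kg ip, 48 and 24 h before death; only tyramine-unresponsive preparations used). Bath solution at 29 °C, gassed 95% O2/5% CO2, pH 7.5, resting tension […]. After 90 min equilibration, compound added cumulatively, 5 min per concentration. Isometric developed-tension amplitude or beating rate given as % variation from untreated control. Mean ± SEM, 6-10 assays.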

Cavia porcellus [2] = species: Cavia porcellus; experiment: Effect on the frequency rate of spontaneously beating atria from Reserpine-treated guinea pigs as percentage variation from the control at concentration of 10E-4 M; type: functional; in short: as §1
Cavia porcellus [3] = species: Cavia porcellus; experiment: Compound was evaluated for its effect on the frequency rate of spontaneously beating atria from Reserpine-treated guinea pigs as percentage variation from the control at concentration of 3 x 10E-5 M; type: functional; in short: as §1
Cavia porcellus [4] = species: Cavia porcellus; experiment: Effect on the frequency rate of spontaneously beating atria from Reserpine-treated guinea pigs as percentage variation from the control at concentration of 10E-5 M; type: functional; in short: as §1
Cavia porcellus [5] = species: Cavia porcellus; experiment: Effect on the contractile force of spontaneously beating atria from Reserpine treated guinea pigs as percentage variation from the control at concentration of 10E-4 M; type: functional; in short: as §1
Cavia porcellus [6] = species: Cavia porcellus; experiment: Effect on the contractile force of spontaneously beating atria from Reserpine-treated guinea pigs as percentage variation from the control at concentration of 10E-5 M; type: functional; in short: as §1
Cavia porcellus [7] = species: Cavia porcellus; experiment: Effect on the frequency rate of spontaneously beating atria from Reserpine-treated guinea pigs as percentage variation from the control at concentration of 10E-6 M; type: functional; in short: as §1
Cavia porcellus [8] = species: Cavia porcellus; experiment: Effect on the contractile force of spontaneously beating atria from Reserpine-treated guinea pigs as percentage variation from the control at concentration of 3 x 10E-5 M; type: functional; in short: as §1
Cavia porcellus [9] = species: Cavia porcellus; experiment: Compound was evaluated for its effect on the frequency rate of spontaneously beating atria from Reserpine-treated guinea pigs as percentage variation from the control at concentration of 3 x 10E-4 M; type: functional; in short: as §1
Cavia porcellus [10] = species: Cavia porcellus; experiment: Effect on the contractile force of spontaneously beating atria from Reserpine-treated guinea pigs as percentage variation from the control at concentration of 3 x 10E-6 M; type: functional; in short: as §1
Cavia porcellus [11] = species: Cavia porcellus; experiment: Effect on the contractile force of spontaneously beating atria from Reserpine-treated guinea pigs as percentage variation from the control at concentration of 3 x 10E-4 M; type: functional; in short: as §1
Cavia porcellus [12] = species: Cavia porcellus; experiment: Effect on the frequency rate of spontaneously beating atria from Reserpine-treated guinea pigs as percentage variation from the control at concentration of 10E-3 M; type: functional; in short: as §1
Cavia porcellus [13] = species: Cavia porcellus; experiment: Effect on the contractile force of spontaneously beating atria from Reserpine-treated guinea pigs as percentage variation from the control at concentration of 10E-6 M; type: functional; in short: as §1
Cavia porcellus [14] = species: Cavia porcellus; experiment: Compound was evaluated for its effect on the frequency rate of spontaneously beating atria from Reserpine-treated guinea pigs as percentage variation from the control at concentration of 3 x 10E-6 M; type: functional; in short: as §1
Cavia porcellus [15] = species: Cavia porcellus; experiment: Compound was evaluated for its effect on the frequency rate of spontaneously beating atria from Reserpine-treated guinea pigs as percentage variation from the control at different concentration of 3 x 10E-4 M; type: functional; in short: as §1
Cavia porcellus [16] = species: Cavia porcellus; experiment: Compound was evaluated for its effect on the frequency rate of spontaneously beating atria from Reserpine-treated guinea pigs as percentage variation from the control at different concentration of 10E-4 M; type: functional; in short: as §1
Cavia porcellus [17] = species: Cavia porcellus; experiment: Compound was evaluated for its effect on the frequency rate of spontaneously beating atria from Reserpine-treated guinea pigs as percentage variation from the control at different concentration of 10E-3 M; type: functional; in short: as §1
Cavia porcellus [18] = species: Cavia porcellus; experiment: Compound was evaluated for its effect on the frequency rate of spontaneously beating atria from Reserpine-treated guinea pigs as percentage variation from the control at different concentration of 3 x 10E-5 M; type: functional; in short: as §1
Cavia porcellus [19] = species: Cavia porcellus; experiment: Compound was evaluated for its effect on the frequency rate of spontaneously beating atria from Reserpine-treated guinea pigs as percentage variation from the control at different concentration of 10E-5 M; type: functional; in short: as §1
Cavia porcellus [20] = species: Cavia porcellus; experiment: Inotropic Response in Electrically Driven Left Atrium from Reserpine-Treated Guinea Pigs in the absence of adenosine deaminase (ADA) at 10E-4 M; type: functional
In short: (§2)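 Electrically driven left atrium from reserpine-treated guinea pigs (tyramine-unresponsive), 29 °C, pH 7.5, resting tension […], 90 min equilibration. Compound dissolved in DMSO and added cumulatively, 5 min per step. Where used, adenosine deaminase was preincubated 20 min, and basal force was taken after ADA addition. Developed tension given as % change over control. Mean ± SEM of six assays.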

Cavia porcellus [21] = species: Cavia porcellus; experiment: Inotropic Response in Electrically Driven Left Atrium from Reserpine-Treated Guinea Pigs in the presence of 2 U/mL of adenosine deaminase (ADA) at 3 x 10E-4 M; type: functional; in short: as §2
Cavia porcellus [22] = species: Cavia porcellus; experiment: Inotropic effect in electrically driven left atrium from reserpine-treated guinea pigs at concentration of 10E-3 M; type: functional, Cardiac atrium; in short: as §2
Cavia porcellus [23] = species: Cavia porcellus; experiment: Inotropic Response in Electrically Driven Left Atrium from Reserpine-Treated Guinea Pigs in the absence of adenosine deaminase (ADA) at 3 x 10E-5 M; type: functional; in short: as §2
Cavia porcellus [24] = species: Cavia porcellus; experiment: Inotropic Response in Electrically Driven Left Atrium from Reserpine-Treated Guinea Pigs in the presence of 2 U/mL of adenosine deaminase (ADA) at 10E-3 M; type: functional; in short: as §2
Cavia porcellus [25] = species: Cavia porcellus; experiment: Inotropic effect in electrically driven left atrium from reserpine-treated guinea pigs at concentration of 3 x 10E-6 M; type: functional, Cardiac atrium; in short: as §2
Cavia porcellus [26] = species: Cavia porcellus; experiment: Inotropic effect in electrically driven left atrium from reserpine-treated guinea pigs at concentration of 10E-4 M; type: functional, Cardiac atrium; in short: as §2
Cavia porcellus [27] = species: Cavia porcellus; experiment: Inotropic effect in electrically driven left atrium from reserpine-treated guinea pigs at concentration of 3 x 10E-5 M; type: functional, Cardiac atrium; in short: as §2
Cavia porcellus [28] = species: Cavia porcellus; experiment: Inotropic Response in Electrically Driven Left Atrium from Reserpine-Treated Guinea Pigs in the absence of adenosine deaminase (ADA) at 10E-3 M; type: functional; in short: as §2
Cavia porcellus [29] = species: Cavia porcellus; experiment: Inotropic Response in Electrically Driven Left Atrium from Reserpine-Treated Guinea Pigs in the absence of adenosine deaminase (ADA) at 3 x 10E-4 M; type: functional; in short: as §2
Cavia porcellus [30] = species: Cavia porcellus; experiment: Inotropic Response in Electrically Driven Left Atrium from Reserpine-Treated Guinea Pigs in the absence of adenosine deaminase (ADA) at 3 x 10E-6 M; type: functional; in short: as §2
Cavia porcellus [31] = species: Cavia porcellus; experiment: Inotropic effect in electrically driven left atrium from reserpine-treated guinea pigs at concentration of 10E-6 M; type: functional, Cardiac atrium; in short: as §2
Cavia porcellus [32] = species: Cavia porcellus; experiment: Inotropic Response in Electrically Driven Left Atrium from Reserpine-Treated Guinea Pigs in the presence of 2 U/mL of adenosine deaminase (ADA) at 3 x 10E-6 M; type: functional; in short: as §2
Cavia porcellus [33] = species: Cavia porcellus; experiment: Inotropic Response in Electrically Driven Left Atrium from Reserpine-Treated Guinea Pigs in the presence of 2 U/mL of adenosine deaminase (ADA) at 10E-5 M; type: functional; in short: as §2
Cavia porcellus [34] = species: Cavia porcellus; experiment: Inotropic effect in electrically driven left atrium from reserpine-treated guinea pigs at concentration of 3 x 10E-4 M; type: functional, Cardiac atrium; in short: as §2
Cavia porcellus [35] = species: Cavia porcellus; experiment: Inotropic Response in Electrically Driven Left Atrium from Reserpine-Treated Guinea Pigs in the presence of 2 U/mL of adenosine deaminase (ADA) at 3 x 10E-5 M; type: functional; in short: as §2
Cavia porcellus [36] = species: Cavia porcellus; experiment: Inotropic effect in electrically driven left atrium from reserpine-treated guinea pigs at concentration of 10E-5 M; type: functional, Cardiac atrium; in short: as §2
Cavia porcellus [37] = species: Cavia porcellus; experiment: Inotropic Response in Electrically Driven Left Atrium from Reserpine-Treated Guinea Pigs in the presence of 2 U/mL of adenosine deaminase (ADA) at 10E-4 M; type: functional; in short: as §2
Cavia porcellus [38] = species: Cavia porcellus; experiment: Inotropic Response in Electrically Driven Left Atrium from Reserpine-Treated Guinea Pigs in the absence of adenosine deaminase (ADA) at 10E-5 M; type: functional; in short: as §2
Adenosine receptor A1 = biological target: T1, Adenosine receptor A1 (Cavia porcellus, UniProt P47745); experiment: Inhibition of [3H]-CHA binding to Adenosine A1 receptor in guinea pig heart
T1 sequence (P47745 whole entry): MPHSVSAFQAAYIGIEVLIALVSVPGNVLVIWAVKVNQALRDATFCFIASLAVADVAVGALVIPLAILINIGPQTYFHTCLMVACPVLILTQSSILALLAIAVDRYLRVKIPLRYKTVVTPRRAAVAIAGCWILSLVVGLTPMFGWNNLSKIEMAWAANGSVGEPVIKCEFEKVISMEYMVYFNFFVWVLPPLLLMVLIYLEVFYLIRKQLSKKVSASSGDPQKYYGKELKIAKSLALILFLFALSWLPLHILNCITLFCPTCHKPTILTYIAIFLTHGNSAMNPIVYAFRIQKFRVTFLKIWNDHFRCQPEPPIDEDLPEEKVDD
In short: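 Guinea pig heart membranes prepared in 50 mM Tris-HCl pH 7.4 and pretreated with adenosine deaminase 2 IU/mL for 30 min at 37 °C. Incubated with 1 nM [3H]CHA, membranes from 15 mg tissue, 120 min at 23 °C. Bound ligand separated by GF/B filtration; nonspecific binding defined with (R)-PIA. Six concentrations tested in triplicate; IC50 by probit analysis.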

Structure (SMILES)	Variation (Cavia porcellus [1])	Variation (Cavia porcellus [2])	Variation (Cavia porcellus [3])	Variation (Cavia porcellus [4])	Variation (Cavia porcellus [5])	Variation (Cavia porcellus [6])	Variation (Cavia porcellus [7])	Variation (Cavia porcellus [8])	Variation (Cavia porcellus [9])	Variation (Cavia porcellus [10])	Variation (Cavia porcellus [11])	Variation (Cavia porcellus [12])	Variation (Cavia porcellus [13])	Variation (Cavia porcellus [14])	further results
COCc1nc(N(C)C)ncc1C(=O)OC	25.41%	7.14%	3.57%	2.85%	16.95%	11.14%	0%	14.95%	7.14%	6.93%	18.95%	11.43%	3.04%	0%	–
Cc1nc(N(C)C)ncc1C(=O)O	21.96%	3.22%	3.22%	9.67%	10.82%	5.18%	0%	8.62%	6.45%	3.77%	15.77%	-3.12%	0%	6.45%	–
CN(C)c1ncc(C(=O)O)c(C(C)(C)C)n1	18.64%	–	–	–	13.23%	9.67%	0%	12.51%	–	7.58%	14.21%	–	3.51%	3.33%	Variation (Cavia porcellus [15]): 7.42%; Variation (Cavia porcellus [16]): 3.71%; Variation (Cavia porcellus [17]): 11.11%; Variation (Cavia porcellus [18]): 3.33%; Variation (Cavia porcellus [19]): 3.33%
CN(C)c1ncc(C(=O)O)c(Cc2ccccc2)n1	88.05%	-5.02%	-3.85%	0%	35.26%	15.24%	0%	22.89%	-5.69%	9.37%	67.75%	-10.25%	3.52%	0%	Increase (Cavia porcellus [20]): 44.95%; Increase (Cavia porcellus [21]): 33.3%; Variation (Cavia porcellus [22]): 78.6%; Increase (Cavia porcellus [23]): 33.61%; Increase (Cavia porcellus [24]): 57.2%; Variation (Cavia porcellus [25]): 9.7%; Variation (Cavia porcellus [26]): 36.3%; Variation (Cavia porcellus [27]): 24.7%; Increase (Cavia porcellus [28]): 88.35%; Increase (Cavia porcellus [29]): 66.21%; Increase (Cavia porcellus [30]): 11.21%; Variation (Cavia porcellus [31]): 3.23%; Increase (Cavia porcellus [32]): 0%; Increase (Cavia porcellus [33]): 4.76%; Variation (Cavia porcellus [34]): 53%; Increase (Cavia porcellus [35]): 9.52%; Variation (Cavia porcellus [36]): 16.5%; Increase (Cavia porcellus [37]): 19.1%; Increase (Cavia porcellus [38]): 27.41%; IC50 (Adenosine receptor A1): 583 µM
